Measured values reported in ChEMBL document CHEMBL1268891, “Novel synthetic 2-amino-10-(3,5-dimethoxy)benzyl-9(10H)-acridinone derivatives as potent DNA-binding antiproliferative agents” (Bioorg Med Chem, 2010).
The source made the active and inactive calls. The calls are words filed in the database; no cut-off is given here.

What was measured:
CCRF-CEM = experiment: Cytotoxicity against human CCRF-CEM cells after 48 hrs by MTT assay; assay type: functional, cell-based
Outline: (§1)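 CCRF-CEM cells grown in RPMI 1640 with 10% FBS and penicillin/streptomycin at 37 °C, 5% CO₂. Seeded at 2×10^5 cells/mL and exposed to graded doses from DMSO stock, in quintuplicate, for 48 h. MTT (5 mg/mL) added for 4 h, formazan dissolved in DMSO and read at 490 nm. IC50 is the concentration giving 50% growth inhibition.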

A549 = experiment: Cytotoxicity against human A549 cells after 48 hrs by MTT assay; assay type: functional, cell-based; conditions: A549, 48 h
Outline: as §1, with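 “A549, HepG2 and MCF7” for “CCRF-CEM”, “DMEM” for “RPMI 1640”, “treated with” for “exposed to”, “MTT” for “MTT (5 mg/mL)”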

HepG2 = experiment: Cytotoxicity against human HepG2 cells after 48 hrs by MTT assay; assay type: functional, cell-based; conditions: HepG2, 48 h
Outline: as §1, with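 “A549, HepG2 and MCF7” for “CCRF-CEM”, “DMEM” for “RPMI 1640”, “treated with” for “exposed to”, “MTT” for “MTT (5 mg/mL)”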

MCF7 = experiment: Cytotoxicity against human MCF7 cells after 48 hrs by MTT assay; assay type: functional, cell-based; conditions: MCF7, 48 h
Outline: as §1, with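 “A549, HepG2 and MCF7” for “CCRF-CEM”, “DMEM” for “RPMI 1640”, “treated with” for “exposed to”, “MTT” for “MTT (5 mg/mL)”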

Calf thymus DNA [1] = experiment: Binding affinity to calf thymus DNA assessed as intercalation by UV-vis spectral analysis; assay type: nucleic-acid assay; conditions: Bos taurus
Outline: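 Compound at 40 μM titrated with ct DNA at 0–80 μM in 10 mM Tris-HCl, 50 mM NaCl, pH 7.2. Incubated 5 min, then spectra read in a 1.0 cm quartz cell. Kb obtained from a plot of [DNA]/(εa−εf) against [DNA], with DNA concentration in base pairs.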

Calf thymus DNA [2] = experiment: Binding affinity to calf thymus DNA assessed as intercalation at 20 uM by fluorescence emission spectral analysis; assay type: nucleic-acid assay; conditions: Bos taurus
Outline: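 Compound at about 20 μM final (from 5 mM DMSO stock) in 10 mM Tris-HCl, 50 mM NaCl, pH 7.2, with or without ct DNA at 20 or 40 μM final. Emission recorded after equilibrium on excitation at 380 nm. DNA concentration set by A260 (6600 M⁻¹ cm⁻¹ per phosphate; A260:A280 1.87).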

[3] = biological target: T1, DNA topoisomerase 1 (Homo sapiens) (UniProt P11387); experiment: Inhibition of human recombinant DNA topoisomerase 1-mediated DNA cleavage assessed as relaxation of supercoiled pBR322 plasmid DNA at 50 uM […] by ethidium bromide staining
T1 sequence (whole entry): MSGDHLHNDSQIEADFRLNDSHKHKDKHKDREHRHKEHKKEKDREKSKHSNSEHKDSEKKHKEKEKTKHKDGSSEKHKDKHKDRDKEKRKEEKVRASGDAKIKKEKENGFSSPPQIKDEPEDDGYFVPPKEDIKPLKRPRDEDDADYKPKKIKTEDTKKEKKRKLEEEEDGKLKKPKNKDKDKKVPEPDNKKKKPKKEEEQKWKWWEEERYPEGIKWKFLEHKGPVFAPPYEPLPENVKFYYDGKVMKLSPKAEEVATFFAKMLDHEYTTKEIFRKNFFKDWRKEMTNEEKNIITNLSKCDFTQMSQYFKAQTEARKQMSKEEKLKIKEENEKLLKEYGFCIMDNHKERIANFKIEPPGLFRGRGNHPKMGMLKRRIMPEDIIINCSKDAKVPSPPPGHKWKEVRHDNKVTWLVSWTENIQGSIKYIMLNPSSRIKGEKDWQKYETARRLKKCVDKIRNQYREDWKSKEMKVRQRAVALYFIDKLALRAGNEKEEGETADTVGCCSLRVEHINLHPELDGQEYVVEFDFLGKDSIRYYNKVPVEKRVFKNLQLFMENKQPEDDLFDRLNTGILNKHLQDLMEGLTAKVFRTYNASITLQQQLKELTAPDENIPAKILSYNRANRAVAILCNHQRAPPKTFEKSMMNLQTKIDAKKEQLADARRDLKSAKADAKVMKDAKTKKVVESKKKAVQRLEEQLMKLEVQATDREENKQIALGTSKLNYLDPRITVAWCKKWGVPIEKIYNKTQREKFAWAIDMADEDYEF
Outline: (§2)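 pBR322 (100 ng) incubated with 1.0 unit recombinant human topoisomerase I, with or without compound (10–50 or 250 μM), for 30 min at 37 °C. DMSO control included. Products run on 1% agarose in TAE at 100 V for 25 min and stained with ethidium bromide.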

[4] = biological target: T1, DNA topoisomerase 1 (Homo sapiens); experiment: Inhibition of human recombinant DNA topoisomerase 1-mediated DNA cleavage assessed as relaxation of supercoiled pBR322 plasmid DNA at 250 uM […] by ethidium bromide staining; outline: as §2

Kb (Calf thymus DNA [1])	Activity (Calf thymus DNA [2])	Activity [3]	Activity [4]	Compound	IC50 (CCRF-CEM) [nM]	IC50 (A549) [nM]	IC50 (HepG2) [nM]	IC50 (MCF7) [nM]
1.5 ×10⁵ /M	Active	Active	–	COc1cc(Cn2c3ccccc3c(=O)c3cc(NC(=O)CN)ccc32)cc(OC)c1	390	3400	6500	11700
–	–	inactive	Active	COc1cc(Cn2c3ccccc3c(=O)c3cc(NC(=O)CCN4CCOCC4)ccc32)cc(OC)c1	3010	–	–	–
–	–	inactive	Active	COc1cc(Cn2c3ccccc3c(=O)c3cc(NC(=O)CCN(C)C)ccc32)cc(OC)c1	910	–	–	–
5 ×10⁴ /M	Active	inactive	Active	COc1cc(Cn2c3ccccc3c(=O)c3cc(NC(=O)CCN4CCCC4)ccc32)cc(OC)c1	280	25900	4000	5700
–	–	inactive	Active	CCN(CC)CCC(=O)Nc1ccc2c(c1)c(=O)c1ccccc1n2Cc1cc(OC)cc(OC)c1	720	–	–	–
–	–	inactive	Active	COc1cc(Cn2c3ccccc3c(=O)c3cc(NC(=O)C(N)CCCCN)ccc32)cc(OC)c1 (stereo unspecified)	750	–	–	–
–	–	inactive	Active	COc1cc(Cn2c3ccccc3c(=O)c3cc(NC(=O)CCCN)ccc32)cc(OC)c1	670	–	–	–
–	–	inactive	Active	COc1cc(Cn2c3ccccc3c(=O)c3cc(NC(=O)CCN(CCO)CCO)ccc32)cc(OC)c1	950	–	–	–
–	–	inactive	Active	COc1cc(Cn2c3ccccc3c(=O)c3cc(NC(=O)CCN4CCC(O)CC4)ccc32)cc(OC)c1	640	–	–	–
–	–	inactive	Active	COc1cc(Cn2c3ccccc3c(=O)c3cc(NC(=O)CCCCN)ccc32)cc(OC)c1	1190	–	–	–
–	–	inactive	Active	COc1cc(Cn2c3ccccc3c(=O)c3cc(NC(=O)CCN4CCCCC4)ccc32)cc(OC)c1	600	–	–	–
–	–	inactive	Active	COc1cc(Cn2c3ccccc3c(=O)c3cc(NC(=O)CCCCCN)ccc32)cc(OC)c1	750	–	–	–
–	–	inactive	Active	COc1cc(Cn2c3ccccc3c(=O)c3cc(NC(=O)C(C)N)ccc32)cc(OC)c1 (stereo unspecified)	610	–	–	–
–	–	inactive	Active	COc1cc(Cn2c3ccccc3c(=O)c3cc(NC(=O)C(N)C(C)C)ccc32)cc(OC)c1 (stereo unspecified)	810	–	–	–
–	–	inactive	Active	COc1cc(Cn2c3ccccc3c(=O)c3cc(NC(=O)CCN)ccc32)cc(OC)c1	2550	–	–	–

Compound	Kb (Calf thymus DNA [1])	Activity (Calf thymus DNA [2])	Activity [3]	Activity [4]	IC50 (CCRF-CEM) [nM]	IC50 (A549) [nM]	IC50 (HepG2) [nM]	IC50 (MCF7) [nM]
COc1cc(Cn2c3ccccc3c(=O)c3ccccc32)cc(OC)c1	–	–	inactive	Active	–	–	–	–
